Columns and labels:
[1] = target: Centromere-associated protein E (Homo sapiens) (UniProt Q02224); test: Inhibition of porcine brain microtubule-stimulated human recombinant GST-tagged CENP-E ATPase activity at 1 mM by microplate reader in presence of Mg2+ ATP relative to control
In short: (§1)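 Motor domain at 15 µM final, in 7.5 mM PIPES-NaOH pH 7.0 with […], 10 µM Taxol, ELIPA 1 and 2 reagents and 1.25 mg/mL microtubules. AMP-PNP, a slowly hydrolysable ATP analog and general ATPase inhibitor, tested at 1 mM. Reaction started with 1 mM Mg2+ATP at 22 °C and read kinetically at 360 nm. Run in triplicate.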

[2] = target: T1, Kinesin-1 heavy chain (Homo sapiens) (UniProt P33176); test: Inhibition of porcine brain microtubule-stimulated human recombinant GST-tagged Kif5B ATPase activity at 1 mM by microplate reader in presence of Mg2+ ATP relative to control; in short: as §1
T1 sequence (whole entry): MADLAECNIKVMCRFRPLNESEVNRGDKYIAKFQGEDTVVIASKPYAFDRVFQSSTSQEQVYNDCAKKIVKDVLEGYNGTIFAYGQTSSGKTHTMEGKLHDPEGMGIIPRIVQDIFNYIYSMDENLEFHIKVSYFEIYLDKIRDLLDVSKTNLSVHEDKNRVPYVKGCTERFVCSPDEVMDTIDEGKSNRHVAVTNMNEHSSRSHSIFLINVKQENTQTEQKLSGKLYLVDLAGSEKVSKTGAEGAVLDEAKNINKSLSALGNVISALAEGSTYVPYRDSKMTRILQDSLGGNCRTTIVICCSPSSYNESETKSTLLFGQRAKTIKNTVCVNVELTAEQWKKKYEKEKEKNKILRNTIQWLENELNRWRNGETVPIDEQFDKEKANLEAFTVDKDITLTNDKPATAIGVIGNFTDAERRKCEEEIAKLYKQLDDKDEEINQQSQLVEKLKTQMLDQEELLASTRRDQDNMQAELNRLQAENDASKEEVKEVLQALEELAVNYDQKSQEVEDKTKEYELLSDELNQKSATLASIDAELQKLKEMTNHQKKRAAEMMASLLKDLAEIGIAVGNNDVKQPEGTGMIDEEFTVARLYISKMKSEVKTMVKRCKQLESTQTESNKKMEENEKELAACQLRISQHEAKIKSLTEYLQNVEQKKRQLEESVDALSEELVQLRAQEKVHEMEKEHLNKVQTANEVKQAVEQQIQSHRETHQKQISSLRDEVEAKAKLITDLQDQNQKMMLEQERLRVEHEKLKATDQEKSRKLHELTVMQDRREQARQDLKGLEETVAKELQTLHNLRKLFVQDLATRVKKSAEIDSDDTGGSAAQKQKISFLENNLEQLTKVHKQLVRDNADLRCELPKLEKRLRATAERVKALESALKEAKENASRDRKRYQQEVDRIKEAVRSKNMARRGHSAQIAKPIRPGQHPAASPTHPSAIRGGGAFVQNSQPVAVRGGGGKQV

[3] = tested on: K562; test: Growth inhibition of human K562 cells incubated for 4 days by WST-1 assay; format: functional; conditions: K562, 96 h
In short: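 Cells were kept at 37 °C under 5% CO2 and plated on day 0 at 500–5000 cells/well. On day 1 they received ten concentrations from 0.0025 to 50 µM (final), in triplicate. On day 4 WST-1 was added, followed by 30 min–4 h incubation and absorbance at 450 nm. GI50 is the concentration killing 50% of cells.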

Sequence of Centromere-associated protein E (Homo sapiens) (Q02224 whole entry, the tested form may be a part): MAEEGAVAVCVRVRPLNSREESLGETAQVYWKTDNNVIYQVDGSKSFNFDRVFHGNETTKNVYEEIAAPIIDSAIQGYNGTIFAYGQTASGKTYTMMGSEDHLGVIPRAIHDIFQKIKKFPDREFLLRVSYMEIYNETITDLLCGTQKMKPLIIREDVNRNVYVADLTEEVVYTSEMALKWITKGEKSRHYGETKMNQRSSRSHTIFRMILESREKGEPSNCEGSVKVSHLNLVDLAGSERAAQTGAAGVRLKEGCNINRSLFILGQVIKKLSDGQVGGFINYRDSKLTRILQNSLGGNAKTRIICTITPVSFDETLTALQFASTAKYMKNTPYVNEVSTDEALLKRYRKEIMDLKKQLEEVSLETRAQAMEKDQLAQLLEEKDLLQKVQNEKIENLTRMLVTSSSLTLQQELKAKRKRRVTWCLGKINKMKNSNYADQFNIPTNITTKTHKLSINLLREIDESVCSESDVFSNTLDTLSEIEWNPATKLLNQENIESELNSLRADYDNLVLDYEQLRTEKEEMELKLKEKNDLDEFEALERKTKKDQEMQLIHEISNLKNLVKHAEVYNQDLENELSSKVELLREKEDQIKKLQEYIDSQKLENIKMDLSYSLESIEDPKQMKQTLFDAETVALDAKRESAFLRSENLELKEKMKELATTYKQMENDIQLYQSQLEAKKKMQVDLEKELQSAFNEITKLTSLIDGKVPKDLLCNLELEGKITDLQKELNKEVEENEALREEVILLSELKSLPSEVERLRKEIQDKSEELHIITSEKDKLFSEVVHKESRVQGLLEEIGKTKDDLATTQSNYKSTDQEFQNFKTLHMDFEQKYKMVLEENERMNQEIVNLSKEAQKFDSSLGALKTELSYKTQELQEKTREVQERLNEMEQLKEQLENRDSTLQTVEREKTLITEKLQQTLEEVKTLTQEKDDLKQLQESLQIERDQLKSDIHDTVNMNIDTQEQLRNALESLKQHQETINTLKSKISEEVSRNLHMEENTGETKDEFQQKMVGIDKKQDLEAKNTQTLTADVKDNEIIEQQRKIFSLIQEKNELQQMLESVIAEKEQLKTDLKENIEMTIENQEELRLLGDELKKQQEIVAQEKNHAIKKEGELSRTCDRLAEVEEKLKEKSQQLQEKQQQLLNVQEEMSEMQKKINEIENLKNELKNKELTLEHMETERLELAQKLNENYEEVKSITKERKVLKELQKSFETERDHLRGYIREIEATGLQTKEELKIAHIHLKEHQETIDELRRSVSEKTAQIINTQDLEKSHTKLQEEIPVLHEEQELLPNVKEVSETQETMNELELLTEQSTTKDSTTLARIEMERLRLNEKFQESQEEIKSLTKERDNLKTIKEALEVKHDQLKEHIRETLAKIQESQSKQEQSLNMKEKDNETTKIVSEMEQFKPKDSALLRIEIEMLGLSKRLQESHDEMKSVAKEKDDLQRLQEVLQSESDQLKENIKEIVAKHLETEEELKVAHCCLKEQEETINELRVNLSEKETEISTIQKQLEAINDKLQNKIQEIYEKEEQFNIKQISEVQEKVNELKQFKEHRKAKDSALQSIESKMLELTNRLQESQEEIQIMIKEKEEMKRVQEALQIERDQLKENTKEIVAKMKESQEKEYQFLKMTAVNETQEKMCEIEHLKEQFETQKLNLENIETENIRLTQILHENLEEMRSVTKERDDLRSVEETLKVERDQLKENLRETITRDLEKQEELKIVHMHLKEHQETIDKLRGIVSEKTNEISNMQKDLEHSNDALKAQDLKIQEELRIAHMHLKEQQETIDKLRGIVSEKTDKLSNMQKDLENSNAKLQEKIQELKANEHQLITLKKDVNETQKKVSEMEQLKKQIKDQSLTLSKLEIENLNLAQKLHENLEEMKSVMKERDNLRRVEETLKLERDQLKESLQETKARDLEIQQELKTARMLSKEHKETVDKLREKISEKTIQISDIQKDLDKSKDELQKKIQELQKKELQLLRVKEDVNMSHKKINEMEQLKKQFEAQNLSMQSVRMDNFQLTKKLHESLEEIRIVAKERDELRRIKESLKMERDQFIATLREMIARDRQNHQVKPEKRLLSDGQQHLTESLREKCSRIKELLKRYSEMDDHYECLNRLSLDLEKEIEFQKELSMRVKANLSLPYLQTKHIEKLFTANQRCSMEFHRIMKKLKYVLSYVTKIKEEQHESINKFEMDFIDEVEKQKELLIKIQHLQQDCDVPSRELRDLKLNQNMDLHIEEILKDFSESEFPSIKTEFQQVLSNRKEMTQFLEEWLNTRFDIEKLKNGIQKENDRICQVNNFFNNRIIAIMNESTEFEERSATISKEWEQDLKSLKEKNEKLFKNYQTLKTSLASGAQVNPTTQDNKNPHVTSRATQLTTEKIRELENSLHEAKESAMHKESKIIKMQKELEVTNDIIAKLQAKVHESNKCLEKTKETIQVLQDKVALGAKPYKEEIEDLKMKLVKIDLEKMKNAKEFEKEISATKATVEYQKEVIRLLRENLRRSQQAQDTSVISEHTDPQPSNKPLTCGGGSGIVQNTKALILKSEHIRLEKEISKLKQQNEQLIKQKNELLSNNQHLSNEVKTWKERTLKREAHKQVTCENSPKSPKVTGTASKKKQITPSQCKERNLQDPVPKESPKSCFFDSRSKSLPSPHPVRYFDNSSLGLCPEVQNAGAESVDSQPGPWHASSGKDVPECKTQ

Row | GI50 [3] [µM] | SMILES | inhibition [1] [%] | inhibition [2] [%]
1 |  | Nc1ncnc2c1ncn2[C@@H]1O[C@H](COP(=O)(O)OP(=O)(O)NP(=O)(O)O)[C@@H](O)[C@H]1O | > 30 | > 30
2 | 4 | COc1ccc2[nH]cc(/C(C#N)=C/c3cccnc3)c2c1 |  | 

— ChEMBL document CHEMBL3751740, “New MKLP-2 inhibitors in the paprotrain series: Design, synthesis and biological evaluations” (Bioorg Med Chem, 2016)
